What was measured:
Acetylcholinesterase [1] = target: T1, Acetylcholinesterase (Homo sapiens, UniProt P22303); assay: Inhibition of human erythrocyte AChE assessed as acetylthiocholine iodide hydrolysis after 10 mins preincubation by spectrophotometry
How it was run: (§1)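 Human erythrocyte AChE (0.25 U/mL) with sample in 100 mM sodium phosphate pH 8.0, 10 min room temperature preincubation; started with DTNB (3.3 mM) and acetylthiocholine iodide (1 mM). Thiolate formation read at 412 nm, triplicate. IC50 as concentration for 50% inhibition; mode by Lineweaver–Burk plots over rising substrate and inhibitor, Ki by Dixon plot.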

Butyrylcholinesterase [2] = target: T2, Butyrylcholinesterase (Equus caballus, UniProt Q9N1N9); assay: Inhibition of equine BChE assessed as butyrylthiocholine iodide hydrolysis after 10 mins preincubation by spectrophotometry
How it was run: (§2)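 Equine serum BChE (0.05 U/mL) mixed with sample in 100 mM sodium phosphate pH 8.0, held 10 min at room temperature; started with DTNB (3.3 mM) and butyrylthiocholine iodide (1 mM). 5-Thio-2-nitrobenzoate read at 412 nm, triplicate. IC50 as concentration giving 50% inhibition; kinetics by Lineweaver–Burk plots at rising substrate and inhibitor levels, Ki from Dixon plot.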

Butyrylcholinesterase [3] = target: T2, Butyrylcholinesterase; assay: Mixed type inhibition of equine BChE using butyrylthiocholine iodide as substrate by Lineweaver-Burk double-reciprocal-plot and dixon plot analysis; how it was run: as §2
Acetylcholinesterase [4] = target: T1, Acetylcholinesterase; assay: Reversible inhibition of human erythrocyte AChE using assessed as acetylthiocholine iodide hydrolysis by spectrophotometry; settings: TDE = time-dependent effect
How it was run: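 hAChE (0.25 U/mL) with 1 mM acetylthiocholine in 100 mM sodium phosphate pH 8.0 at 37 °C, read continuously by spectrophotometer for 300 s. Reversibility from initial velocity versus enzyme amount at several inhibitor levels. Enzyme preincubated with inhibitor 0–60 min in 10 min steps; residual velocity (v/v0) followed; progress curves at one inhibitor level fitted by nonlinear regression.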

Acetylcholinesterase [5] = target: T1, Acetylcholinesterase; assay: Mixed type inhibition of human erythrocyte AChE using acetylthiocholine iodide as substrate by Lineweaver-Burk double-reciprocal-plot and dixon plot analysis; how it was run: as §1
Acetylcholinesterase [6] = target: T1, Acetylcholinesterase; assay: Binding affinity to human erythrocyte AChE assessed as fluorescence quenching by microplate reader
How it was run: (§3)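 hAChE at 5 U/mL in 100 mM sodium phosphate pH 8.0 titrated with successive inhibitor additions. Excitation 276 nm, emission 300–400 nm, slits 2.0 nm, at 18 and 37 °C; triplicate means. Affinity constant KA and n from log[(F0−F)/F] = logKA + n log[Q] for static quenching.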

Acetylcholinesterase [7] = target: T1, Acetylcholinesterase; assay: Binding affinity to human erythrocyte AChE; how it was run: as §3
Acetylcholinesterase [8] = target: T1, Acetylcholinesterase; assay: Ratio of eriodictyol IC50 to compound IC50 for human erythrocyte AChE

T1 sequence (P22303 whole entry): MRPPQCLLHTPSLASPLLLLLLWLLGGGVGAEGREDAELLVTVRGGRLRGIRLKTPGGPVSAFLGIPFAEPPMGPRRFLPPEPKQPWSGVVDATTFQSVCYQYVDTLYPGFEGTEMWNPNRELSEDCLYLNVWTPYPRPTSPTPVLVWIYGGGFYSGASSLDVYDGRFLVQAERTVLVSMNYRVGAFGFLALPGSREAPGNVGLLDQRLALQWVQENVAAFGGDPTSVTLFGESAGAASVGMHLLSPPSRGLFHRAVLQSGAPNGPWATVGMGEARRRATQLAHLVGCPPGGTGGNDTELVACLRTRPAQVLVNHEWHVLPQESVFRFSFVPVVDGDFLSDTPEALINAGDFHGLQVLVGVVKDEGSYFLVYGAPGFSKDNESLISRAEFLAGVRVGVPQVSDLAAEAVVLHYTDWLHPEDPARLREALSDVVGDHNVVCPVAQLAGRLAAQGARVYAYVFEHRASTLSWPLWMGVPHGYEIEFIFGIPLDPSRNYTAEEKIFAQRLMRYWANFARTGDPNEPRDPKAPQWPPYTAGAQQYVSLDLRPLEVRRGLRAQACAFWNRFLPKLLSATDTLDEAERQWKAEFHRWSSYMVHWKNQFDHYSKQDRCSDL
T2 sequence (Q9N1N9 whole entry): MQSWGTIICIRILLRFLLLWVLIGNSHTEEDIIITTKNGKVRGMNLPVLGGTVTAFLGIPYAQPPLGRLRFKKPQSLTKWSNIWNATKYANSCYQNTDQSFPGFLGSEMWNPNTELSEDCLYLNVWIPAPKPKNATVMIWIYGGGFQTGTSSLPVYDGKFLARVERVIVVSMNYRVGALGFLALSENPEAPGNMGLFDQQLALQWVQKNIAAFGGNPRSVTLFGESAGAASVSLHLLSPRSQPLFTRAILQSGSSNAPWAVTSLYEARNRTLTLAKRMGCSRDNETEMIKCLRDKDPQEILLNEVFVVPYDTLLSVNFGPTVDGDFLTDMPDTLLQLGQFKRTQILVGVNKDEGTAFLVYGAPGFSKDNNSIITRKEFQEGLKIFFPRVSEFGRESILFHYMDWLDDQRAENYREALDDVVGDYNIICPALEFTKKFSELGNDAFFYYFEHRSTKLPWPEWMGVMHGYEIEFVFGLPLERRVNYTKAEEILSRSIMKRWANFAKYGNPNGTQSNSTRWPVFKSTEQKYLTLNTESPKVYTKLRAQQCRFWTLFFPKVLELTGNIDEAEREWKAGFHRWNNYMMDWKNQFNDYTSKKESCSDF

Row | Structure (SMILES) | IC50 (Acetylcholinesterase [1]) | IC50 (Butyrylcholinesterase [2]) | Ki (Butyrylcholinesterase [3]) | inhibition (Acetylcholinesterase [4]) | inhibition (Acetylcholinesterase [1]) | Ki (Acetylcholinesterase [5]) | KSV (Acetylcholinesterase [6]) | Ka (Acetylcholinesterase [7]) | Ratio IC50 (Acetylcholinesterase [8])
1 | O=C1C[C@@H](c2ccc(O)c(O)c2)Oc2cc(O)cc(O)c21 [ERIODICTYOL] | 1660 µM | 1120 µM | – | – | – | – | – | – | –
2 | COc1cc([C@@H]2CC(=O)c3c(cc(O)c(C/C=C(\C)CCC=C(C)C)c3O)O2)ccc1O | 109 µM | 24.5 µM | 23.6 µM | tde | Dose-dependent effect | 150 µM | – | – | –
3 | CC(C)=CCC/C(C)=C/Cc1c(O)cc2c(c1O)C(=O)C[C@@H](c1ccc(O)c(O)c1)O2 [NYMPHAEOL A] | 7.2 µM | 1.4 µM | 1.2 µM | tde | Dose-dependent effect | 8.4 µM | 0.0577 ×10⁵ L/M | 5.49 ×10³ L/M | 200
4 | COc1ccc([C@@H]2CC(=O)c3c(cc(O)c(C/C=C(\C)CCC=C(C)C)c3O)O2)cc1O | 92.4 µM | 25.6 µM | 23.5 µM | tde | Dose-dependent effect | 94.5 µM | 0.0103 ×10⁵ L/M | 0.924 ×10³ L/M | –
5 | O=C1C[C@@H](c2ccc(O)cc2)Oc2cc(O)cc(O)c21 [NARINGENIN] | 2040 µM | 1490 µM | – | – | – | – | – | – | –
6 | CNC(=O)Oc1ccc2c(c1)[C@]1(C)CCN(C)[C@@H]1N2C [PHYSOSTIGMINE] | – | 3.7 µM | – | – | – | – | – | – | –
7 | CC(C)=CCC/C(C)=C/Cc1c(O)cc2c(c1O)C(=O)C[C@@H](c1ccc(O)cc1)O2 [BONANNIONE A] | 91.5 µM | 20.6 µM | 22.2 µM | tde | Dose-dependent effect | 120 µM | – | – | –
8 | COc1cc(C2CC(=O)c3c(cc(O)c(C/C=C(\C)CCC=C(C)C)c3O)O2)cc(OC)c1O (configuration not stated) | 316 µM | 80 µM | 75.2 µM | – | – | – | – | – | –
9 | COc1ccc([C@@H]2CC(=O)c3c(O)cc(O)cc3O2)cc1O [HESPERETIN] | 2480 µM | 1770 µM | – | – | – | – | – | – | –
10 | COc1c(O)cc(C2Oc3cc(O)c(C/C=C(\C)CCC=C(C)C)c(O)c3C(=O)[C@@H]2O)cc1O (some centres not stated) | 15.6 µM | 3.8 µM | 4.5 µM | tde | Dose-dependent effect | 16.9 µM | 0.0369 ×10⁵ L/M | 4.54 ×10³ L/M | –
11 | COc1cc([C@H]2Oc3cc(O)c(C/C=C(\C)CCC=C(C)C)c(O)c3C(=O)[C@@H]2O)ccc1O | 48.5 µM | 11.2 µM | 18.2 µM | tde | Dose-dependent effect | 68.2 µM | – | – | –
12 | COc1ccc([C@H]2Oc3cc(O)c(C/C=C(\C)CCC=C(C)C)c(O)c3C(=O)[C@@H]2O)cc1O | 31.9 µM | 12.7 µM | 18.7 µM | tde | Dose-dependent effect | 34.3 µM | 0.0285 ×10⁵ L/M | 2.7 ×10³ L/M | –
13 | COc1c(O)cc(C2CC(=O)c3c(cc(O)c(C/C=C(\C)CCC=C(C)C)c3O)O2)cc1O (configuration not stated) | 22.9 µM | 6.4 µM | 7.6 µM | tde | Dose-dependent effect | 30.1 µM | – | – | –
